Assay results reported in ChEMBL document CHEMBL4190190, “Furan and Lactam Jadomycin Biosynthetic Congeners Isolated from Streptomyces venezuelae ISP5230 Cultured with Nε-Trifluoroacetyl-l-lysine” (J Nat Prod, 2017).
Values after ≈ are worked out from the molar mass of the structure shown. Active and inactive are the calls of the source. The calls are words filed in the database; no cut-off is given here.

What was measured:
Proteus vulgaris = experiment: Antibacterial activity against Proteus vulgaris ATCC 12454 after 22 hrs by CLSI microbroth assay; format: functional, organism-based
BJ = experiment: Cytotoxicity against human BJ cells after 24 hrs by alamar blue assay; format: cell-based
Staphylococcus warneri = experiment: Antibacterial activity against Staphylococcus warneri ATCC 17917 after 22 hrs by CLSI microbroth assay; format: functional; conditions: ATCC 17917, 22 h
Enterococcus faecium = experiment: Antibacterial activity against vancomycin-resistant Enterococcus faecium EF379 after 22 hrs by CLSI microbroth assay; format: functional; conditions: EF379, 22 h
Procedure, shortened: (§1)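 Run within a six-organism panel: MRSA, Staphylococcus warneri and vancomycin-resistant E. faecium (Gram-positive), Proteus vulgaris and Pseudomonas aeruginosa (Gram-negative), and the yeast Candida albicans. Read-out was the minimum inhibitory concentration, reported in μg mL−1.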

Pseudomonas aeruginosa = experiment: Antibacterial activity against Pseudomonas aeruginosa ATCC 14210 after 22 hrs by CLSI microbroth assay; format: functional, organism-based
Vero = experiment: Cytotoxicity against African green monkey Vero cells after 24 hrs by alamar blue assay; format: cell-based; conditions: chlorocebus sabaeus
Staphylococcus aureus = experiment: Antibacterial activity against methicillin-resistant Staphylococcus aureus ATCC 33591 after 22 hrs by CLSI microbroth assay; format: functional; conditions: ATCC 33591, 22 h; procedure, shortened: as §1

Cc1cc(O)c2c(c1)C1OC(=O)[C@H](CCCCNC(=O)C(F)(F)F)N1C1=C2C(=O)c2cccc(O[C@H]3C[C@@H](O)[C@@H](O)[C@H](C)O3)c2C1=O (some centres undefined)
Activity (Proteus vulgaris): inactive
MIC90 (BJ): > 128 µg/mL
MIC (Staphylococcus warneri): 3 µg/mL (≈ 4.54 µM)
MIC (Enterococcus faecium): 13 µg/mL (≈ 19.7 µM)
Activity (Pseudomonas aeruginosa): inactive
MIC90 (Vero): > 128 µg/mL
MIC (Staphylococcus aureus): 3 µg/mL (≈ 4.54 µM)

Cc1cc(O)c2c3c(n([C@@H](CCCCNC(=O)C(F)(F)F)C(=O)O)c(=O)c2c1)C(=O)c1c(O[C@H]2C[C@@H](O)[C@@H](O)[C@H](C)O2)cccc1C3=O
Activity (Proteus vulgaris): inactive
MIC90 (BJ): > 128 µg/mL
MIC (Staphylococcus warneri): ≥ 100 µg/mL
MIC (Enterococcus faecium): ≥ 100 µg/mL
Activity (Pseudomonas aeruginosa): inactive
MIC90 (Vero): > 128 µg/mL
MIC (Staphylococcus aureus): ≥ 100 µg/mL
